Source: ChEMBL document CHEMBL1137220, “2-(2-(dimethylaminomethyl)phenoxy)-5-iodophenylamine: an improved serotonin transporter imaging agent” (J Med Chem, 2004)

Tests used:
[1] = Biodistribution in rat thyroid was determined after 24 hours of intravenous administration of the compound; [125I]- is used as radioactive isotope; format: ADME, organism-based, Thyroid gland; settings: in vivo
Outline: (§1)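 Rats, three per group, under ether anaesthesia, received 10 μCi of [¹²⁵I]-labelled tracer in 0.2 mL saline into the femoral vein. They were killed by cardiac excision under ether at each time point. Organs were removed, weighed and counted. Percent dose per organ was calculated against counts of a 1% aliquot of the injected dose (100-fold diluted) counted at the same time.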

[2] = Regional brain distribution in rat striatum was determined after 2 min of intravenous administration of the compound; [125I]- is used as radioactive isotope; format: ADME, tissue-based; settings: in vivo
Outline: (§2)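 Rats, three per group, injected with 10 μCi tracer in 0.2 mL saline via the femoral vein under ether anesthesia and killed by cardiac excision at the stated time. Cortex (frontal plus occipital), striatum, hippocampus, cerebellum and hypothalamus were dissected, weighed and gamma-counted. Values are % dose/g, calculated by comparison with counts of a 100-fold diluted aliquot of the injected dose.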

[3] = Regional brain distribution in rat cortex was determined after 24-hours of intravenous administration of the compound; [125I]- is used as radioactive isotope; format: ADME; settings: in vivo; outline: as §2
[4] = Distribution ratio in striatum and cerebellum was determined after 30 min of intravenous administration of the compound; [125I]- is used as radioactive isotope; format: ADME, tissue-based; settings: rat, 0.5 h
Outline: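 Rats, three per group, given 10 μCi tracer in 0.2 mL saline into the femoral vein under ether anesthesia, then killed by cardiac excision at the stated time. Brain regions were dissected, weighed and counted. Percent dose/g was calculated against a 1% diluted aliquot of the injected dose. The ratio is (region − cerebellum)/cerebellum on a % dose/g basis, with cerebellum as background.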

[5] = Distribution ratio in hippocampus and cerebellum was determined after 2 min of intravenous administration of the compound; [125I]- is used as radioactive isotope; format: ADME, tissue-based; settings: rat
Outline: (§3)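 After femoral-vein injection of 10 μCi [¹²⁵I] tracer in 0.2 mL saline under ether anaesthesia (three rats per group), brain regions were dissected, weighed and counted: cortex (frontal plus occipital), hippocampus, hypothalamus and cerebellum. %dose/g was calculated against a diluted injected-dose standard. Ratio = (region − cerebellum)/cerebellum on a %dose/g basis, with cerebellum as the background region.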

[6] = Distribution ratio in cortex and cerebellum was determined after 120 min of intravenous administration of the compound; [125I]- is used as radioactive isotope; format: ADME, tissue-based; settings: rat, 2 h; outline: as §3
[7] = Distribution ratio in hippocampus and cerebellum was determined after 30 min of intravenous administration of the compound; [125I]- is used as radioactive isotope; format: ADME, tissue-based; settings: rat, 0.5 h; outline: as §3
[8] = Distribution ratio in hypothalamus and cerebellum was determined after 11 hours of intravenous administration of the compound; [125I]- is used as radioactive isotope; format: ADME, tissue-based; settings: rat; outline: as §3
[9] = Distribution ratio in cortex and cerebellum was determined after 6 hrs of intravenous administration of the compound; [125I]- is used as radioactive isotope; format: ADME, tissue-based; settings: rat; outline: as §3
[10] = Regional brain distribution in rat cerebellum was determined after 60 min of intravenous administration of the compound; [125I]- is used as radioactive isotope; format: ADME, tissue-based; settings: in vivo, 1 h; outline: as §2
[11] = Regional brain distribution in rat striatum was determined after 11 hours of intravenous administration of the compound; [125I]- is used as radioactive isotope; format: ADME, tissue-based; settings: in vivo; outline: as §2
[12] = Regional brain distribution in rat hypothalamus was determined after 60 min of intravenous administration of the compound; [125I]- is used as radioactive isotope; format: ADME, tissue-based; settings: in vivo, 1 h; outline: as §2
[13] = Regional brain distribution in rat hypothalamus was determined after 11 hours of intravenous administration of the compound; [125I]- is used as radioactive isotope; format: ADME, tissue-based; settings: in vivo; outline: as §2
[14] = molecular target: Sodium-dependent dopamine transporter (Homo sapiens, UniProt Q01959); experiment: Binding affinity for dopamine transporter expressed in […] cells; format: cell-based
Sequence of Sodium-dependent dopamine transporter (Q01959 whole entry): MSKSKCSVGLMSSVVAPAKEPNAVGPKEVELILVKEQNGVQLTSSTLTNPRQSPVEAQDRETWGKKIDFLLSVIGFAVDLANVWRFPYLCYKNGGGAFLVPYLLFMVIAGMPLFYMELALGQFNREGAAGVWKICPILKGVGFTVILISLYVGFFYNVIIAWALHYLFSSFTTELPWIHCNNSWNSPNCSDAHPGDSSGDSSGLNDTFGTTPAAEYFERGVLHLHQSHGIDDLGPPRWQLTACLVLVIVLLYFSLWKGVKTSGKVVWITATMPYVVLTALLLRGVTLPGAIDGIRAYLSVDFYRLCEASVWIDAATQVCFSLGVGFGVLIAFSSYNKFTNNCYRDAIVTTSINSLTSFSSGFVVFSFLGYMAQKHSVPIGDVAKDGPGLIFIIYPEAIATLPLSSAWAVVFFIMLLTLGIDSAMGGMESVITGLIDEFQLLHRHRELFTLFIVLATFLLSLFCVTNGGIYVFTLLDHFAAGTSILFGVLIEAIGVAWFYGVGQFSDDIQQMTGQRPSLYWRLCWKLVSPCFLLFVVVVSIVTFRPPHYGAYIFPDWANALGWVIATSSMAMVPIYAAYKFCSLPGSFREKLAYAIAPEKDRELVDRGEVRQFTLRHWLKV
Outline: (§4)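 Membranes from confluent pig kidney LLC-PK₁ cells stably expressing the respective transporter, homogenized and pelleted, 30–40 μg protein. Incubated with 0.4 nM [¹²⁵I]IPT or [¹²⁵I]IDAM and 8–10 competitor concentrations (10⁻¹⁰ to 10⁻⁵ M) in 50 mM Tris-HCl pH 7.4, 120 mM NaCl, 0.1% BSA, 1 h at room temperature. Nonspecific binding was defined with 10 μM CFT for IPT and 1 μM IDAM for IDAM. Filtration, gamma counting, nonlinear regression for Ki.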

[15] = Biodistribution in rat blood was determined after 2 min of intravenous administration of the compound; [125I]- is used as radioactive isotope; format: ADME, organism-based; settings: in vivo
Outline: (§5)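 Rats under ether anesthesia, three per group, received 10 μCi tracer in 0.2 mL saline into the femoral vein. They were killed by cardiac excision under ether at each time point. Organs were removed, weighed and counted. Percent dose per organ was calculated against a 1%-of-injected-dose standard counted at the same time.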

[16] = Biodistribution in rat skin was determined after 30 min of intravenous administration of the compound; [125I]- is used as radioactive isotope; format: ADME, organism-based, Zone of skin; settings: in vivo, 0.5 h; outline: as §1
[17] = Biodistribution in rat blood was determined after 30 min of intravenous administration of the compound; [125I]- is used as radioactive isotope; format: ADME, organism-based; settings: in vivo, 0.5 h; outline: as §5
[18] = Biodistribution in rat blood was determined after 60 min of intravenous administration of the compound; [125I]- is used as radioactive isotope; format: ADME, organism-based; settings: in vivo, 1 h; outline: as §5
[19] = Biodistribution in rat heart was determined after 60 min of intravenous administration of the compound; [125I]- is used as radioactive isotope; format: ADME, organism-based; settings: in vivo, 1 h; outline: as §5
[20] = Biodistribution in rat thyroid was determined after 120 min of intravenous administration of the compound; [125I]- is used as radioactive isotope; format: ADME, organism-based, Thyroid gland; settings: in vivo, 2 h; outline: as §1
[21] = Biodistribution in rat thyroid was determined after 6 hours of intravenous administration of the compound; [125I]- is used as radioactive isotope; format: ADME, organism-based, Thyroid gland; settings: in vivo; outline: as §1
[22] = Biodistribution in rat liver was determined after 60 min of intravenous administration of the compound; [125I]- is used as radioactive isotope; format: ADME, organism-based; settings: in vivo, 1 h; outline: as §5
[23] = Biodistribution in rat blood was determined after 240 min of intravenous administration of the compound; [125I]- is used as radioactive isotope; format: ADME, organism-based; settings: in vivo, 4 h; outline: as §5
[24] = Biodistribution in rat heart was determined after 240 min of intravenous administration of the compound; [125I]- is used as radioactive isotope; format: ADME, organism-based; settings: in vivo, 4 h; outline: as §5
[25] = Biodistribution in rat skin was determined after 24 hours of intravenous administration of the compound; [125I]- is used as radioactive isotope; format: ADME, organism-based, Zone of skin; settings: in vivo; outline: as §1
[26] = Biodistribution in rat spleen was determined after 60 min of intravenous administration of the compound; [125I]- is used as radioactive isotope; format: ADME, organism-based; settings: in vivo, 1 h; outline: as §1
[27] = Biodistribution in rat muscle was determined after 30 min of intravenous administration of the compound; [125I]- is used as radioactive isotope; format: ADME, organism-based, Muscle tissue; settings: in vivo, 0.5 h; outline: as §1
[28] = Biodistribution in rat heart was determined after 24 hours of intravenous administration of the compound; [125I]- is used as radioactive isotope; format: ADME, organism-based; settings: in vivo; outline: as §5
[29] = Biodistribution in rat thyroid was determined after 60 min of intravenous administration of the compound; [125I]- is used as radioactive isotope; format: ADME, organism-based, Thyroid gland; settings: in vivo, 1 h; outline: as §1
[30] = Biodistribution in rat muscle was determined after 11 hours of intravenous administration of the compound; [125I]- is used as radioactive isotope; format: ADME, organism-based, Muscle tissue; settings: in vivo; outline: as §1
[31] = molecular target: Sodium-dependent serotonin transporter (Homo sapiens, UniProt P31645); experiment: Binding affinity for serotonin transporter expressed in […] cells; format: cell-based; outline: as §4
Sequence of Sodium-dependent serotonin transporter (P31645 whole entry): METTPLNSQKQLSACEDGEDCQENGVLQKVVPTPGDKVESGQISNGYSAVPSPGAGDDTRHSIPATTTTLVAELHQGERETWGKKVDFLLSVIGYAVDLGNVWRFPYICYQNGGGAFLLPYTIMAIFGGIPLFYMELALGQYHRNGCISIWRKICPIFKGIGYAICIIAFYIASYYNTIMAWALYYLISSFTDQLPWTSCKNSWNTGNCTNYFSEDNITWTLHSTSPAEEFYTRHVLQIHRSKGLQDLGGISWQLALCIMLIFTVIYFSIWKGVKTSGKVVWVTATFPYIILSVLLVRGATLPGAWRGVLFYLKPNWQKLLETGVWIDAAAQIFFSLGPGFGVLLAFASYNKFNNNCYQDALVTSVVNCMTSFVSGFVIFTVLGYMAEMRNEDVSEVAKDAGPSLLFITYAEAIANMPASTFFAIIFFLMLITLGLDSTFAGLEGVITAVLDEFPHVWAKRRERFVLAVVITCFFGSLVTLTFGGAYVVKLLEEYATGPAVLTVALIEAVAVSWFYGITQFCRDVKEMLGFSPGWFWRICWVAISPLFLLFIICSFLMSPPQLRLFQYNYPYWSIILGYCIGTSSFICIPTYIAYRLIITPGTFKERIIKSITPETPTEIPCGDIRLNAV

Which results are given for `CN(C)Cc1ccccc1Oc1ccc(I)cc1N`?
Dose [1]: 4.61%; Dose/g [2]: 0.77%; Dose/g [3]: 0.004%; Dose/g [4]: 0.83%; Dose/g [5]: 0.13%; Dose/g [6]: 1.48%; Dose/g [7]: 0.68%; Dose/g [8]: 0.44%; Dose/g [9]: 0.58%; Dose/g [10]: 0.41%; Dose/g [11]: 0.01%; Dose/g [12]: 1.18%; Dose/g [13]: 0.01%; Ki [14]: 309 nM; Dose [15]: 5.75%; Dose [16]: 11.3%; Dose [17]: 4.56%; Dose [18]: 3.89%; Dose [19]: 0.2%; Dose [20]: 0.96%; Dose [21]: 2.68%; Dose [22]: 5.79%; Dose [23]: 3.12%; Dose [24]: 0.08%; Dose [25]: 4.02%; Dose [26]: 0.47%; Dose [27]: 18.1%; Dose [28]: 0.02%; Dose [29]: 0.41%; Dose [30]: 4.01%; Ki [31]: 0.37 nM
